{"source": "paper PMC3204933", "about": "(Free radical biology & medicine, 2011)", "key": {"xanthine oxidase [1]": {"test_system": "xanthine oxidase", "settings": "ref [41], [47]; cited from earlier work"}, "[2]": {"test_system": "nitric oxide synthase (NOS)", "settings": "ref [41], [47]; cited from earlier work"}, "Nox4 (COS-Nox4 cells) [3]": {"test_system": "Nox4 (COS-Nox4 cells)", "settings": "DPI 5 μM; untreated COS-Nox4 4818±19, COS-22 2577±6.5"}, "[4]": {"test_system": "NADH dehydrogenase (mitochondrial complex I)", "settings": "ref [41], [47]; cited from earlier work"}, "Nox4 (COS-Nox4 cells) [5]": {"test_system": "Nox4 (COS-Nox4 cells)", "assay": "cells", "settings": "Homo sapiens, read-out: inhibition of Nox4-dependent activity"}, "[6]": {"target": "T1, Nox2 oxidase (COS-Nox2 cell lysate) (Homo sapiens, UniProt P14598)", "T1 sequence (P14598 1-390)": "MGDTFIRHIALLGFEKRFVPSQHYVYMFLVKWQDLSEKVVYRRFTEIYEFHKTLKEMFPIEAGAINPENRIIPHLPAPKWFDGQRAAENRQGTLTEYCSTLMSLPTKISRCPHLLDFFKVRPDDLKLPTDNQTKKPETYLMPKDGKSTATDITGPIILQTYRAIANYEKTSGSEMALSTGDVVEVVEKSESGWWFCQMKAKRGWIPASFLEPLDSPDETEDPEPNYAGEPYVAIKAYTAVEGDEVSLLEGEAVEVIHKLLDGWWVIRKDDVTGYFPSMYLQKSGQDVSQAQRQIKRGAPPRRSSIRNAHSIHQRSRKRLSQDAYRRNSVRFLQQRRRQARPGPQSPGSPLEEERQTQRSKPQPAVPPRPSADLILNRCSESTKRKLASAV", "assay": "SOD-inhibitable cytochrome c assay, COS-Nox2 cell-free system", "format": "biochemical", "settings": "for decrease of O2^•− production: L-NAME 100 μM, rotenone 50 μM, febuxostat 100 nM, n = 3"}, "[7]": {"test_system": "Nox1/NOXO1/NOXA1 (HEK-Nox1 cell-free system)", "assay": "Cytochrome c assay, HEK-Nox1 cell-free system", "format": "biochemical, human", "settings": "10 μM Nox2ds preincubated with NOXO1; LiDS 130 μM", "in_short": "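[…] cells were separately transfected with Nox1, NOXO1 or NOXA1. Lysates were spun at 160000 × g for 60 min at 4 °C to give Nox1 membranes and NOXO1 and NOXA1 cytosols. NOXO1 was preincubated with vehicle or 10 μM peptide for 10 min, then Nox1 membrane and NOXA1 added in turn. LiDS (130 μM) was followed by 180 μM NADPH. Output was the initial linear rate of SOD-inhibitable cytochrome c reduction, nmol/min/10^7 cell equivalents.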"}, "[8]": {"test_system": "HEK-Nox1/NOXO1/NOXA1 cells", "assay": "L-012 chemiluminescence, intact HEK-Nox1/NOXO1/NOXA1 cells", "format": "cell-based, human", "settings": "PMA 1 μM"}, "HEK 298 cells": {"test_system": "HEK 298 cells", "assay": "L-012 chemiluminescence, non-transfected HEK 298 cells", "format": "cell-based", "settings": "PMA 1 μM; n = 4; unstimulated 755±65.3"}, "COS-22 cells": {"test_system": "COS-22 cells", "assay": "L-012 chemiluminescence, intact COS-22 cells", "format": "cell-based", "settings": "n = 3, untreated 8734±158"}, "[9]": {"test_system": "Nox1 oxidase (COS-Nox1/NOXO1/NOXA1 cells)", "assay": "L-012 chemiluminescence, intact COS-Nox1/NOXO1/NOXA1 cells", "format": "cell-based, human", "settings": "n = 3; for L-012 chemiluminescence: untreated 52977±1921"}, "[10]": {"test_system": "Nox4 DH domain (GST-fused)", "assay": "Fluorescence polarization competition with FITC-Nox4 B-loop", "format": "binding", "settings": "for competition with Nox4 B-loop for Nox4 DH domain: fluorescence polarization"}, "SH3 domains of p47^phox": {"test_system": "SH3 domains of p47^phox", "settings": "ref [41], [42]; cited from earlier work"}, "xanthine oxidase [11]": {"test_system": "xanthine oxidase", "assay": "Xanthine/xanthine oxidase O2^•− generating system, EPR", "format": "biochemical"}, "[12]": {"target": "T2, Nox4 dehydrogenase domain (amino acids 304 – 578) recombinant protein fused to GST (human, UniProt Q9NPH5 304-578)", "T2 sequence (looked up)": "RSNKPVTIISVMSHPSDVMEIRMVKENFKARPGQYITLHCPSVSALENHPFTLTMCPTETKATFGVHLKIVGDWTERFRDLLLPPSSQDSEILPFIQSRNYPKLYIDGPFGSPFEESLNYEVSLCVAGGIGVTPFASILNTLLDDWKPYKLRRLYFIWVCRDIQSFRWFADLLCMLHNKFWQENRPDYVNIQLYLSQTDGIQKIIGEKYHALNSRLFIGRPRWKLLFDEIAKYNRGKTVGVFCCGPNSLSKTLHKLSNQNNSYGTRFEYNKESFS", "assay": "fluorescence polarisation"}}, "note": "“Also recorded” adds a separate entry of the source. Where no end group is shown, it is not given here."}
{"molecule": "c1ccc2c(c1)[I+]c1ccccc1-2", "note": "[DPI, diphenyleneiodonium chloride]", "values": [{"measurement": "inhibition", "setting": "xanthine oxidase [1]", "value": "inhibits a multitude of flavin-containing enzymes including nitric oxide synthase (NOS), xanthine oxidase"}, {"measurement": "inhibition", "setting": "[2]", "value": "inhibits a multitude of flavin-containing enzymes including nitric oxide synthase (NOS)"}, {"measurement": "H2O2-generating activity, Amplex Red fluorescence", "setting": "Nox4 (COS-Nox4 cells) [3]", "value": "2977±227", "unit": "RFU"}, {"measurement": "inhibition", "setting": "[4]", "value": "inhibits a multitude of flavin-containing enzymes including nitric oxide synthase (NOS), xanthine oxidase, and NADH dehydrogenase (mitochondrial complex I)"}, {"measurement": "inhibition at 5 µM", "setting": "Nox4 (COS-Nox4 cells) [5]", "value": 82, "unit": "%"}]}
{"molecule": "COC(=O)[C@@H](N)CCCNC(N)=N[N+](=O)[O-]", "note": "[L-NAME, Nω-Nitro-L-arginine methyl ester]", "values": [{"measurement": "decrease of O2^•− production", "setting": "[6]", "value": "did not decrease O2^•− production significantly"}]}
{"molecule": "CCCCCCCCCCCCOS(=O)(=O)[O-].[Li+]", "note": "[LiDS, lithium dodecyl sulfate]", "values": [{"measurement": "O2^•− production", "setting": "[6]; LiDS 130 μM, NADPH 180 μM, vehicle 0.40±0.1, p < 0.05", "value": "1.33±0.1 nmol O2^•−/min/10^7 COS-Nox2 lysate-cell equivalents"}, {"measurement": "effect on O2^•− production in HEK-Nox1 cell-free system", "setting": "[7]", "value": "significantly increased O2^•− production"}]}
{"molecule": "CCCCCCCCCCCCCC(=O)O[C@@H]1[C@@H](C)[C@@]2(O)[C@@H](C=C(CO)C[C@]3(O)C(=O)C(C)=C[C@@H]23)[C@@H]2C(C)(C)[C@]12OC(C)=O", "note": "[PMA, phorbol myristate acetate]", "values": [{"measurement": "stimulation of O2^•−", "setting": "[8]; n = 4, p < 0.05", "value": "significantly stimulated O2^•−"}, {"measurement": "L-012 chemiluminescence", "setting": "[8]; n = 4, unstimulated 8560±337, p < 0.05", "value": "12946±199", "unit": "RLUs"}, {"measurement": "L-012 chemiluminescence", "setting": "HEK 298 cells", "value": "912±40.5", "unit": "RLUs"}, {"measurement": "L-012 chemiluminescence", "setting": "COS-22 cells; PMA 1 μM", "value": "5903±541", "unit": "RLUs"}, {"measurement": "L-012 chemiluminescence", "setting": "[9]; PMA 1 μM", "value": "56537±2741", "unit": "RLUs"}, {"measurement": "effect on chemiluminescent signal / O2^•−", "setting": "[9]; SOD 150 U/ml, PMA 1 μM", "value": "did not stimulate O2^•−"}]}
{"molecule": "Cc1nc(-c2ccc(OCC(C)C)c(C#N)c2)sc1C(=O)O", "note": "[febuxostat, Febuxostat]", "values": [{"measurement": "decrease of O2^•− production", "setting": "[6]", "value": "did not decrease O2^•− production significantly"}]}
{"molecule": "C=C(C)[C@H]1Cc2c(ccc3c2O[C@@H]2COc4cc(OC)c(OC)cc4[C@@H]2C3=O)O1", "note": "[rotenone]", "values": [{"measurement": "decrease of O2^•− production", "setting": "[6]", "value": "did not decrease O2^•− production significantly"}]}
{"molecule": "Nox4 B-loop: unlabeled Nox4 B-loop peptide (amino acids 77 – 106) (RTLLAYLRGSQKVPSRRTRRLLDKSRTFHI)", "values": [{"measurement": "competition with Nox4 B-loop for Nox4 DH domain", "setting": "[10]", "value": "effectively competed off the FITC-Nox4 B-loop in the low micromolar range; also recorded: quite effectively, in the low micromolar range"}]}
{"molecule": "PR-39", "values": [{"measurement": "SH3 binding and association of p47^phox with Nox2", "setting": "SH3 domains of p47^phox", "value": "binds to the SH3 domains of p47^phox, was shown to prevent association of p47^phox with Nox2"}]}
{"molecule": "[NH3]-C-L-R-V-T-R-Q-S-R-[CONH2] [scrmb Nox2ds]", "values": [{"measurement": "inhibition of O2^•− production", "setting": "[6]; 0.1–10 μM, 5 min preincubation, LiDS 130 μM, NADPH 180 μM, 7–16 experiments", "value": "did not inhibit Nox2-oxidase"}, {"measurement": "competition with Nox4 B-loop", "setting": "[10]; at concentrations below 0.1 mM", "value": "not effective"}, {"measurement": "competition with Nox4 B-loop for Nox4 DH domain", "setting": "[10]", "value": "equal and poor competition with the Nox4 B-loop for binding to the Nox4 DH domain (millimolar concentrations)"}, {"measurement": "CM^• radical intensity", "setting": "xanthine oxidase [11]; 10 μM peptide + X/XO, 10 min, XO/X control 100±2.4, mean ± SEM of 6 experiments", "value": "92.4±1.8", "unit": "%"}, {"measurement": "effect on XO-generated O2^•−", "setting": "xanthine oxidase [11]; 10 μM, 10 min preincubation", "value": "did not alter XO-generated O2^•−"}]}
{"molecule": "superoxide dismutase [SOD]", "values": [{"measurement": "L-012 chemiluminescence", "setting": "COS-22 cells; SOD 150 U/ml", "value": "108±16", "unit": "RLUs"}, {"measurement": "effect on chemiluminescent signal / O2^•−", "setting": "[9]; SOD 150 U/ml, PMA 1 μM", "value": "abolished the chemiluminescent signal"}, {"measurement": "L-012 chemiluminescence", "setting": "[9]; SOD 150 U/ml", "value": "177±9", "unit": "RLUs"}, {"measurement": "radical intensity", "setting": "xanthine oxidase [11]; XO + X in presence of 100 U/ml SOD, 6 experiments", "value": "15.7±0.3", "unit": "%"}]}
{"molecule": "CSTRVRRQL-NH2", "note": "[Nox2ds]", "values": [{"measurement": "LogEC50", "setting": "[12]", "value": 5.5, "unit": "nM"}]}
{"molecule": "RTLLAYLRGSQKVPSRRTRRLLDKSRTFHI (peptide, UniProt Q9NPH5-1 77-106, looked up)", "note": "[unlabeled Nox4 B-loop peptide (amino acids 77 – 106)]", "values": [{"measurement": "LogEC50", "setting": "[12]", "value": 3, "unit": "nM"}]}
